Where two headings read alike, the source gives them in different places.
Columns and labels:
[1] = system: Prostate; test: NCI 60 cell panel, five-concentration assay, prostate subpanel; assay type: cell-based; settings: total growth inhibition; 48 h exposure
[2] = system: Colon; test: NCI 60 cell panel, five-concentration assay, colon subpanel; assay type: cell-based; settings: total growth inhibition; 48 h exposure
[3] = system: Renal; test: NCI 60 cell panel, five-concentration assay, renal subpanel; assay type: cell-based; settings: total growth inhibition; 48 h exposure
[4] = system: Breast; test: NCI 60 cell panel, five-concentration assay, breast subpanel; assay type: cell-based; settings: total growth inhibition; 48 h exposure
[5] = system: CNS; test: NCI 60 cell panel, five-concentration assay, CNS subpanel; assay type: cell-based; settings: total growth inhibition; 48 h exposure
[6] = system: NSCLC; test: NCI 60 cell panel, five-concentration assay, NSCLC subpanel; assay type: cell-based; settings: total growth inhibition; 48 h exposure
[7] = system: Ovarian; test: NCI 60 cell panel, five-concentration assay, ovarian subpanel; assay type: cell-based; settings: total growth inhibition; 48 h exposure
[8] = system: full NCI 60 cell panel; settings: for GI50: read-out: GI50 MG-MID (mean GI50)
[9] = system: Leukemia; test: NCI 60 cell panel, five-concentration assay, leukemia subpanel; assay type: cell-based; settings: total growth inhibition; 48 h exposure
[10] = system: Melanoma; test: NCI 60 cell panel, five-concentration assay, melanoma subpanel; assay type: cell-based; settings: total growth inhibition; 48 h exposure
[11] = system: female athymic nude mouse; settings: in vivo, ip
[12] = system: ERK1/2; test: Western blotting of ERK1/2 phosphorylation in MCF-7 cells; assay type: cell-based, human; settings: 5 μM, 20 h
Method in brief: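 MCF-7 cells treated 20 h, then collected in 20 mM HEPES pH 7.5 with 5 mM DTT, 2 mM EDTA, 0.1% CHAPS, 0.1% Triton X-100 and protease inhibitors, and freeze-thawed twice. Extracts run on SDS-PAGE at 80 μg protein/lane and immunoblotted for total and phosphorylated ERK1/2 and Akt, p53, p21 and β-actin. Blots representative of at least three experiments.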

[13] = system: p53; test: Western blotting of p53 in MCF-7 cells; assay type: cell-based, human; settings: 5 μM, 20 h
[14] = system: MCF-7 breast cancer cells; test: Growth and death of MCF-7 cells; assay type: cell-based, human; settings: 200 nM, viable cells counted daily
Method in brief: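 MCF-7 cells grown in RPMI 1640 with 10% FBS and 2 mM L-glutamine at 37°C, 5% CO2. Plated at 2×10^4 cells/cm2; compound added 24 h later from 10 mmol/L DMSO working solutions, with DMSO-only controls. Cells harvested with 0.11% trypsin/0.02% EDTA and counted; viability by trypan blue exclusion. Treated vs control compared by Student t-test, P<0.05.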

[15] = calculated panel mean, 48 h exposure
[16] = read-out: LC50 MG-MID (mean LC50), calculated panel mean, 48 h exposure

Compound	TGI Prostate [1] [µM]	TGI Colon [2] [µM]	TGI Renal [3] [µM]	TGI Breast [4] [µM]	TGI CNS [5] [µM]	TGI NSCLC [6] [µM]	TGI Ovarian [7] [µM]	CC50 [8] [µM]	TGI MG-MID (mean TGI) [8, 15] [µM]	TGI Leukemia [9] [µM]	TGI Melanoma [10] [µM]	GI50 [8, 15] [µM]	CC50 [8, 16] [µM]	maximum tolerated dose (MTD) [11] [mg/kg]	ERK phosphorylation [12]	p53 expression [13]	effect on MCF-7 cell growth (total cell number) [14]
COc1cc2c(/C=C3/C(=O)Nc4ccc(Br)cc43)c(Cl)[nH]c2cc1C [Compound 4]	7.94	6.76	10.96	10.47	8.91	14.13	8.13	39.8	9.33	6.17	9.55	–	–	–	–	–	–
COc1cc2c(/C=C3/C(=O)Nc4cc(Cl)ccc43)c(Cl)[nH]c2cc1C [Compound 7]	5.25	3.55	7.08	2.63	4.37	11.48	14.79	–	6.61	4.79	11.48	0.21	–	–	–	–	–
COc1cc2c(cc1C)NC(=O)/C2=C/c1c(Cl)n(C)c2cc(C)c(OC)cc12 [Compound 8]	97.72	87.10	–	77.62	87.10	97.72	91.20	–	77.62	60.26	45.71	24	91.2	–	–	–	–
COc1cc2c(/C=C3/C(=O)Nc4ccc(Br)cc43)c(Cl)n(C)c2cc1C [Compound 9]	8.91	6.03	6.76	4.90	7.08	9.33	13.49	36.3	8.32	20.89	7.41	1.66	–	–	–	–	–
COc1cc2c(/C=C3/C(=O)Nc4ccc(N(C)C)cc43)c(Cl)n(C)c2cc1C [Compound 10]	97.72	70.79	69.18	54.95	60.26	91.20	77.62	–	67.61	44.67	67.61	–	97.7	–	–	–	–
COc1cc2c(/C=C3/C(=O)N(C)c4ccccc43)c(Cl)n(C)c2cc1C [Compound 13]	10.00	8.51	10.23	13.18	4.47	33.11	18.20	77.6	11.48	4.07	14.13	0.32	–	–	–	–	–
COc1cc2c(/C=C3/C(=O)N(C)c4ccc(O)cc43)c(Cl)n(C)c2cc1C [Compound 14]	3.16	3.55	4.27	1.70	1.74	6.03	11.75	33.9	3.39	0.47	7.41	0.1	–	–	–	–	–
COc1cc2c(cc1C)N(C)C(=O)/C2=C/c1c(Cl)n(C)c2cc(C)c(OC)cc12 [Compound 15]	67.61	83.18	41.69	36.31	26.92	69.18	60.26	87.1	52.48	56.23	67.61	14.1	–	–	–	–	–
COc1cc2c(cc1C)N(C)C(=O)/C2=C/c1c(Cl)[nH]c2ccccc12 [Compound 16]	21.38	9.33	12.88	8.32	7.59	12.30	11.75	–	10.96	7.41	18.20	0.45	–	100	decreased ERK phosphorylation	caused a p53 increase	initially decreased cell proliferation, however after 24 h, the cells recovered and started to grow
CN(C)c1ccc2[nH]c(Cl)c(/C=C3/C(=O)Nc4ccc(Cl)cc43)c2c1 [Compound 18]	13.49	7.24	8.13	9.12	5.50	10.00	11.75	38.9	9.77	17.78	11.22	–	–	–	–	–	–
CN(C)c1ccc2[nH]c(Cl)c(/C=C3/C(=O)Nc4ccc(O)cc43)c2c1 [Compound 19]	53.70	20.42	33.88	33.88	36.31	31.62	52.48	–	29.51	13.49	25.70	4.37	–	–	–	–	–
COc1ccc2c(c1)/C(=C\c1c(Cl)[nH]c3ccc(N(C)C)cc13)C(=O)N2 [Compound 20]	19.05	9.55	13.80	8.51	7.94	15.49	15.14	49	12.02	10.23	15.49	2.29	–	–	–	–	–

Source: PMC2920599 (Journal of medicinal chemistry, 2010)
